Here are results for three compounds from ChEMBL document CHEMBL4014350, “Alkoxyurea-Based Histone Deacetylase Inhibitors Increase Cisplatin Potency in Chemoresistant Cancer Cell Lines” (J Med Chem, 2017).

Active and inactive are the calls of the source. The rule behind the calls is not given here. Where only a bound is given, the exact number is not on record here.

Assay [1] concerns CAL-27. Nature of the assay: Potentiation of cisplatin-induced apoptosis in human CAL27 cells at 0.5 uM preincubated for 48 hrs followed by cisplatin treatment for 6 hrs measured after 24 hrs by propidium iodide dye-based flow cytometry. It is filed as functional, cell-based. For orientation: A flow cytometer gives signals particle by particle.
For assay [2], the system named is CAL-27. As to the kind of experiment: Potentiation of 2 uM cisplatin-induced cytotoxicity against human CAL27 cells assessed as decrease in cell viability by measuring combination index at 100 uM preincubated for 48 hrs followed by cisplatin treatment measured after 72 hrs by MTT assay. It is filed as functional. To be noted: in the assay text read “at 100 nM” for “at 100 uM”. The method in brief:
(§1)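 HDAC inhibitor was added 48 h before cisplatin, then cells were exposed to cisplatin for 72 h and viability was read by MTT assay. Combination index was computed by the Chou–Talalay method: CI > 1 is antagonism, CI = 1 additive, CI < 0.9 synergism. Points with fraction affected below 0.20 were flagged.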

Assay [3] addresses T1, Histone deacetylase 1/6 (Homo sapiens) (UniProt Q13547+Q9UBN7). Nature of the assay: Inhibition of HDAC1/HDAC6 in human Cal27CisR cells assessed as potentiation of 10 uM cisplatin-induced cytotoxicity by measuring combination index at 900 nM preincubated for 48 hrs followed by cisplatin treatment measured after 72 hrs by MTT assay.
Assay [4] relates to CAL-27. Nature of the assay: Potentiation of 2 uM cisplatin-induced cytotoxicity against human CAL27 cells assessed as decrease in cell viability by measuring combination index at 1000 uM preincubated for 48 hrs followed by cisplatin treatment measured after 72 hrs by MTT assay. It is filed as functional. To be noted: in the assay text read “at 1000 nM” for “at 1000 uM”. The procedure, abridged: as §1

Assay [5] addresses T1, Histone deacetylase 1/6 (Homo sapiens). Nature of the assay: Inhibition of HDAC1/HDAC6 in human Cal27CisR cells assessed as potentiation of 5 uM cisplatin-induced cytotoxicity by measuring combination index at 900 uM preincubated for 48 hrs followed by cisplatin treatment measured after 72 hrs by MTT assay. It counts as cell-based. The procedure, abridged: (§2)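 Cal27 and cisplatin-resistant Cal27CisR cells were preincubated with the HDAC inhibitor for 48 h, then given cisplatin in combination. Viability was read by MTT after 72 h. The combination index was computed by the Chou–Talalay method: CI > 1 is antagonism, CI = 1 is additive, and CI < 0.9 is synergism. Points with fraction affected below 0.20 were flagged.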

Assay [6] deals with CAL-27. Nature of the assay: Potentiation of 2 uM cisplatin-induced cytotoxicity against human CAL27 cells assessed as decrease in cell viability by measuring combination index at 2000 uM preincubated for 48 hrs followed by cisplatin treatment measured after 72 hrs by MTT assay. It is filed as functional. To be noted: in the assay text read “at 2000 nM” for “at 2000 uM”. The procedure, abridged: as §1
On the technique in general: Tetrazolium assays rely on reduction of a dye to a coloured formazan, in cell work by metabolically active cells.

Assay [7] relates to CAL-27. As to the kind of experiment: Potentiation of 1 uM cisplatin-induced cytotoxicity against human CAL27 cells assessed as decrease in cell viability by measuring combination index at 1000 uM preincubated for 48 hrs followed by cisplatin treatment measured after 72 hrs by MTT assay. It counts as functional. To be noted: in the assay text read “at 1000 nM” for “at 1000 uM”. The method in brief:
as §2

Assay [8] deals with CAL-27. As to the kind of experiment: Potentiation of 0.316 uM cisplatin-induced cytotoxicity against human CAL27 cells assessed as decrease in cell viability by measuring combination index at 1500 uM preincubated for 48 hrs followed by cisplatin treatment measured after 72 hrs by MTT assay. It is filed as functional. To be noted: in the assay text read “at 1500 nM” for “at 1500 uM”. The method in brief: as §2

For assay [9], the target named is T1, Histone deacetylase 1/6 (Homo sapiens). As to the kind of experiment: Inhibition of HDAC1/HDAC6 in human Cal27CisR cells assessed as potentiation of 3.16 uM cisplatin-induced cytotoxicity by measuring combination index at 900 nM preincubated for 48 hrs followed by cisplatin treatment measured after 72 hrs by MTT assay.
Assay [10] shares this target. As to the kind of experiment: Inhibition of HDAC1/HDAC6 in human Cal27CisR cells assessed as potentiation of 20 uM cisplatin-induced cytotoxicity by measuring combination index at 1000 nM preincubated for 48 hrs followed by cisplatin treatment measured after 72 hrs by MTT assay.
The subject of assay [11] is CAL-27. As to the kind of experiment: Potentiation of 0.316 uM cisplatin-induced cytotoxicity against human CAL27 cells assessed as decrease in cell viability by measuring combination index at 900 uM preincubated for 48 hrs followed by cisplatin treatment measured after 72 hrs by MTT assay. It is filed as functional. To be noted: in the assay text read “at 900 nM” for “at 900 uM”. The procedure, abridged: as §2

The test system of assay [12] is CAL-27. As to the kind of experiment: Potentiation of cisplatin-induced cytotoxicity against human CAL27 cells assessed as fold reduction in cisplatin IC50 at 1 uM preincubated for 48 hrs followed by cisplatin treatment measured after 72 hrs by MTT assay relative to cisplatin alone. It counts as functional. The procedure, abridged:
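Cells were preincubated 48 h with HDAC inhibitor, then cisplatin was added over a concentration range for 72 h, with MTT read-out. Shift factor is cisplatin-alone IC50 divided by combination IC50. Data are mean ± SEM of pooled data from at least three independent experiments, each in triplicate. Significance was by t test (p < 0.05).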

For assay [13], the target named is T1, Histone deacetylase 1/6 (Homo sapiens). As to the kind of experiment: Inhibition of HDAC1/HDAC6 in human Cal27CisR cells assessed as potentiation of 1 uM cisplatin-induced cytotoxicity by measuring combination index at 1000 uM preincubated for 48 hrs followed by cisplatin treatment measured after 72 hrs by MTT assay. It counts as cell-based. The method in brief: (§3)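 Cal27CisR cells preincubated 48 h with the HDAC inhibitor, then exposed to cisplatin for 72 h. Viability read by MTT. Combination index calculated by the Chou–Talalay method: CI > 1 antagonism, CI = 1 additive, CI < 0.9 synergism. Points with fraction affected below 0.20 are flagged. Values are the mean of three experiments.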

Assay [14] has the same target. As to the kind of experiment: Inhibition of HDAC1/HDAC6 in human Cal27CisR cells assessed as potentiation of 1 uM cisplatin-induced cytotoxicity by measuring combination index at 2000 uM preincubated for 48 hrs followed by cisplatin treatment measured after 72 hrs by MTT assay. It is filed as cell-based. The procedure, abridged: as §3
Assay [15] deals with CAL-27. Nature of the assay: Potentiation of 0.316 uM cisplatin-induced cytotoxicity against human CAL27 cells assessed as decrease in cell viability by measuring combination index at 700 nM preincubated for 48 hrs followed by cisplatin treatment measured after 72 hrs by MTT assay.
Assay [16] relates to Cal27CisR. Nature of the assay: Induction of apoptosis in human Cal27CisR cells at 0.5 uM for 48 hrs by propidium iodide dye-based flow cytometry. It counts as functional, cell-based.
For assay [17], the target named is T1, Histone deacetylase 1/6 (Homo sapiens). Nature of the assay: Inhibition of HDAC1/HDAC6 in human Cal27CisR cells assessed as potentiation of 20 uM cisplatin-induced cytotoxicity by measuring combination index at 2000 nM preincubated for 48 hrs followed by cisplatin treatment measured after 72 hrs by MTT assay.
Assay [18] has the same target. Nature of the assay: Inhibition of HDAC1/HDAC6 in human Cal27CisR cells assessed as potentiation of 10 uM cisplatin-induced cytotoxicity by measuring combination index at 1000 nM preincubated for 48 hrs followed by cisplatin treatment measured after 72 hrs by MTT assay.

T1 sequence (Q13547 whole entry, looked up): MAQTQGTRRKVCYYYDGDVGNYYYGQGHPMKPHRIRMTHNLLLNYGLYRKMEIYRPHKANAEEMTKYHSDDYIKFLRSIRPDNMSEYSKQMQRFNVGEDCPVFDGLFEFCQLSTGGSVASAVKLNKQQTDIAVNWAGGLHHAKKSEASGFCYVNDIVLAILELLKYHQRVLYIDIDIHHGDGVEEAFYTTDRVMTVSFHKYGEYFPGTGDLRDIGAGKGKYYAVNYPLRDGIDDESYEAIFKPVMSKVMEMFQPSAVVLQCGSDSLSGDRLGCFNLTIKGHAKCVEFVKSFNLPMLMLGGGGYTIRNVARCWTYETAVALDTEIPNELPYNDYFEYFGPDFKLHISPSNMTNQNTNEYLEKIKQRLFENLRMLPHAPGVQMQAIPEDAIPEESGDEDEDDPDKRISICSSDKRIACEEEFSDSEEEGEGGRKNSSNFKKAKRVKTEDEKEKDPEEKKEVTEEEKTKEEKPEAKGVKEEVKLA
T1 sequence (Q9UBN7 whole entry, looked up): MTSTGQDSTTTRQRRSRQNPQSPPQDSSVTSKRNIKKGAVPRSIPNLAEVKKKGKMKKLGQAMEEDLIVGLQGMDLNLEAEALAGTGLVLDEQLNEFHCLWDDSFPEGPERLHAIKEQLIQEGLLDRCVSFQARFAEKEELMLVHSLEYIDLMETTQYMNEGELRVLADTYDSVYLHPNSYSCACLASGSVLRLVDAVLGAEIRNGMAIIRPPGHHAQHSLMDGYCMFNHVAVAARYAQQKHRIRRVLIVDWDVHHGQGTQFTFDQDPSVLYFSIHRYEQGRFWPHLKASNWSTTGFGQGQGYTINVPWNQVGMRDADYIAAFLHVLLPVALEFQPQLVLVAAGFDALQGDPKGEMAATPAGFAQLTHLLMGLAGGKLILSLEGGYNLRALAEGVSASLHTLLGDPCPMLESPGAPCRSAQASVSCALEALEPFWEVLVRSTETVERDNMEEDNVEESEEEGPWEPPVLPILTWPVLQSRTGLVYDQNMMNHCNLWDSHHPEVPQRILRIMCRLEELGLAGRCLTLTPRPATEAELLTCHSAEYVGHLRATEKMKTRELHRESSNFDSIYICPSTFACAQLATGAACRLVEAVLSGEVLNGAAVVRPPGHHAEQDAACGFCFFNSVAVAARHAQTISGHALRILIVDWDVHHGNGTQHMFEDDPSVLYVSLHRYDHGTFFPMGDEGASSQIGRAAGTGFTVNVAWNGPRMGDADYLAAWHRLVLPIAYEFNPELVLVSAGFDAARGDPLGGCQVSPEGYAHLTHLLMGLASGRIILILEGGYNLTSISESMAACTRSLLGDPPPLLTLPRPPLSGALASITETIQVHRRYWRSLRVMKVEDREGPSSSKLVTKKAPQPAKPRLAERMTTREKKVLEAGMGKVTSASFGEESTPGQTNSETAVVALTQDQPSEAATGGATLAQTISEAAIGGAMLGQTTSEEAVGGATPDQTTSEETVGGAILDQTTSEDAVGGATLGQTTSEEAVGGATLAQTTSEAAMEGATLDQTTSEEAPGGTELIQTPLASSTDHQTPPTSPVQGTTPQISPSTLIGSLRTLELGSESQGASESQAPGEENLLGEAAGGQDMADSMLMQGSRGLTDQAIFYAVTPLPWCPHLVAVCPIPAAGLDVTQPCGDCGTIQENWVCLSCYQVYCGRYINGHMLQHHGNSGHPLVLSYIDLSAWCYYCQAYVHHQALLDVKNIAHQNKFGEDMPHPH

For `COc1cc(NC(=O)NOCCCCCC(=O)NO)c2nccc(C)c2c1`, the result in assay [1] was Active.
On to `COc1cc(NC(=O)NOCCCCCC(=O)NO)c2nc(OC)cc(C)c2c1`, for which the CI in [2] is reported as 0.31.
Regarding `COc1cc(NC(=O)NOCCCCCC(=O)NO)c2ncccc2c1`, the CI worked out at 0.43 in assay [3]; 0.41 in [4]; 0.52 in assay [5]; 0.7 in assay [6]; 0.5 in assay [7]; 0.82 in assay [8]. For the same compound, the CI is 0.79 in assay [9]; 0.48 in assay [10]; 0.77 in assay [11]; 0.85 in assay [13]; 0.82 in [14]; less than 0.2 in [15]. Moreover, the results for the CI in [17] and in assay [18] were 0.68 and 0.49, respectively. The “fold change (FC)” value in assay [12] turned out to be 7.1. Also, in assay [16], the result was inactive.
